Reference: the RNAGym collection of RNA variant scans (doi:10.1126/science.aae0568)
Variants at the floor of the assay were thinned out.

B1: tRNA (parent)
chain: GUUCCGUUGGCGUAAUGGUAACGCGUCUCCCUCCUAAGGAGAAGACUGCGGGUUCGAGUCCCGUACGGAACG

Variants of: B1
Experiment: yeast fitness relative to wild type (ratio to wild type); higher = fitter; tRNA-Arg(CCU), competitive growth, 37 C, YPD
How it was run: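 Start and end populations of a pooled competition were compared by 100-nucleotide paired-end sequencing of gene amplicons. The Saccharomyces cerevisiae strains carried tRNA-Arg(CCU) gene variants at the native genomic locus, synthesised with a 3% per-site mutation rate at 69 sites, and competed in YPD at 37°C for 24 hours in six parallel replicates. Darwinian fitness relative to wild type was based on the change in genotype frequencies. Genotypes required ≥ 100 starting reads, and estimates < 0.5 were set to 0.5.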

| Variant | yeast fitness |
| --- | --- |
| GUCCCGUUGGCGUAAUGGUAACGCGUGUCCCUUCUAAGGAGAUGACUGCGGGUUCGAGUCCCGUACGGAACG [U3C C27G C33U A43U] | ≤ 0.5 |
| GCUCCGUUGGCGUGAUGGUAACGCGUCUCCCUCCUAAGGAGAAGAUUGCGGGUUCGAGUCCCGUACGGAACG [U2C A14G C46U] | 0.669 |
| GUUCCGUUGGCGUUAUGGUAACGCGUCUCCCUCCUAAGGAGAAGACUGCGGGUUCGAGUCCUGUACGGAACG [A14U C62U] | 0.616 |
| GUUCUGUUGGCGUAAUGGUAACGCGUCUCCCUCCUAAGGAGAAGACUGCGGGUUCCAGUCCCGUGCGGAACG [C5U G56C A65G] | 0.536 |
| GUUGCGUUGGCGUAAUGGUAACGCGUCUCCCUCCUAAGGAGAAGACUGCGGGUUCGAGUCCCGUACGGAUCG [C4G A70U] | 0.806 |
| GUUCUGUUGGCGUAAUGGUUACGCGUCUCCCUCCUAAGGAGAAGACUGAGGGUUCGAGUCCCGUACGGAACG [C5U A20U C49A] | ≤ 0.5 |
| GUUCCGUUGGCGUAAUGGUAACGCGUCUCCCUCCCAAGGAGAAGACUGCGGGUGCGAGUCCCGUACGGAACG [U35C U54G] | 0.552 |
| GUUCCGUUGGUGUAAUGAUAACGCGUCUCCUUCCUAAGGUGAAGACGGCGGGUUCGAGUCCCGUACGGAACG [C11U G18A C31U A40U U47G] | ≤ 0.5 |
| GUUCCGUUGGAGUAAUGGUAACGCGUCUCCCUCCUAAGGGGAAGACUGCGGGCUCGAGUCCCGUACGGAACG [C11A A40G U53C] | 0.619 |
| GUUCCGUUGGCGUAAUGGUAACGCGUCUCCCUCAUAAGGAGAAGACUGCGGGUUCCAAUCCCCUUCGGAACG [C34A G56C G58A G63C A65U] | ≤ 0.5 |
| GUUCUGUUGGCGUAAUCGUAACGCGUCUCACUCCUAAGGAGAAGACUGCGGGUUCGCGUCCCGUACGGAACG [C5U G17C C30A A57C] | ≤ 0.5 |
| GUUCCGUUGGCGUGAUGGUAACGGGUCUCCCUCCUAAGGAGCAGACUGCGGGUUCGAGUCCCGUACGGAACG [A14G C24G A42C] | 0.512 |
| GUUUCGUUGGCGUAAUGGUAACGCGUCUCCCUCCUAAGGAGAAGACUGCGGGUUCGAGUCCCGUAGGGAACG [C4U C66G] | 0.75 |
| GUUCUGUUGGUGUAAUGGUAACGCGUCUCGCUCCUAAGGAGAAGACUGCGGGUUCGAGUCACGUACGGAACG [C5U C11U C30G C61A] | ≤ 0.5 |
| GUUCCGUUGGCGUCAUGGUACCGCGUUUCCCUCCUAAGGAGAAGACUGCGGGUUCGAGUCCUGUACGGCACG [A14C A21C C27U C62U A69C] | ≤ 0.5 |
| GUUCCGUUGGCGUAAUGGUAACGCGUCUCCCUCCUAACGAGAAGACUGCGGGUUCAAGUCCCGUACGGAACG [G38C G56A] | 0.789 |
| GUUCCGUUGACGUAAUGGUAACACGUCUCCCUCCGAAGGAGAAGACUGCGGGUUCGAGUCCCGUACGGAACG [G10A G23A U35G] | ≤ 0.5 |
| GUUCGGUUGGCGUAAUGGUAACGCGCCUCCCUCCUAAGGAGAAGCCUGCGGGUUCGAGUCCCAUACGGAACG [C5G U26C A45C G63A] | ≤ 0.5 |
| GUUCCGUCAGCGCAAUGGUCACGCGUCUCCCUCCUAAGGAGAAGACUGCGGGUUCGAGUCCCGUACGGAACG [U8C G9A U13C A20C] | 0.541 |

| Variant | yeast fitness |
| --- | --- |
| GUUCCGUUGGCGUAACGGUAACGCGUCUCCUUAGAAAGGAGAAGACUGCGGAUUCGAGUCCCGUACGGAACG [U16C C31U C33A C34G U35A G52A] | ≤ 0.5 |
| GUUCCGUUGGCGUAAUAGUAACGCGUCUCCCACCUAAGGAGAAGACUGUGGGUUCGAGUCCAGUACCGAACG [G17A U32A C49U C62A G67C] | ≤ 0.5 |
| GUUCCGUUGGCGUAAUGGUAAAGCGUCUCCCUCCUAAGGAGAAGACAACGGGUUCGAGUCCCGUACGGAGCG [C22A U47A G48A A70G] | ≤ 0.5 |
| GUUCCGUUGGCGUAAUGGUAACGCGUCUCCCUCCUGAGGAGAAGACUGCGGGUUCGAGCCCCGUACGGAACG [A36G U59C] | 1.18 |
| GUUCCCUUGGCGUGAUGGUAACGCGUCUCCCUCCGAAGGAGAAGACUGCGAGUUCGAGUCCCGUACGGAACG [G6C A14G U35G G51A] | ≤ 0.5 |
| GUUCGGUUGGCGUAAUGGUAACGCGUCUCCCUCCUACGGAGAAGACUGCGCGUUCGGGUCCCGUACGGAACG [C5G A37C G51C A57G] | 0.598 |
| GUUCCGUUGGCGUAAUGGUAACGCGUCUCCCUCCUAAGGAGGAGACUGCGGGUUCGAGUCCUGUACGGAACG [A42G C62U] | 0.962 |
| GUUCUGUUGGCGUAAUGGUAACGUGUCUCCCCCCUAAGGAGAAGACUGCGGGUUCGAGUCCCGUACGGAACG [C5U C24U U32C] | 0.72 |
| GUUCCGUUGGCGUAAUGGUAACGCGUCUGCCUCCUAAGGAGAAGACUACGGGUUCGAGUCCCGUACGGAUCG [C29G G48A A70U] | ≤ 0.5 |
| GUUCCGUUGGCGUAAUGGUAACGCGCCUCCUUCCUAAGGAGAAGACUGUGGGUUCGAGUCCCGUAGGGAACG [U26C C31U C49U C66G] | ≤ 0.5 |
| GUUCCGUUGGCGUAAUGGUAACGCGCCUCCCUACUAAGGUGAAGACUGCGGGUUCGAGUCCCGUACGGAACG [U26C C33A A40U] | 0.668 |
| GUUCCGUUGGGGUAAUGGUAUCGCGCCUCCCUCCUAAGGAGAAGACUGCGGGGUCGAGUCCCGUACGGAACG [C11G A21U U26C U53G] | 0.696 |
| GUUCCGUUGGCGUAUUGGUAACGGGUCUCUCUCCUAAGGAGAAGACUGCGGGUUCGAGUCCCGUACGGAACG [A15U C24G C30U] | 0.608 |
| GUUCCGUUGGCGUAAAGGUGACGCGUCUCCCUCCUAAGGAGAAGACUGCGGGUUCGAGUCCAGUACGGAACG [U16A A20G C62A] | 0.546 |
| GUUCCGUUCGCGUAAUGGUAACGCGUCUCCCUCCUAAGGAGAAGCCUGCGGGUUCGAGUCCCGUACGGAACG [G9C A45C] | 0.587 |
| GUUCCGUUGGCCUAAUGGUACCGCGUCUCCCUCCUAAGGAGAAGACUGCGGGUUCGAGUCCCGUACGGAACG [G12C A21C] | 0.638 |
| GUUCCGUUGGCGUAAUGGUAACGCGUCUCCGUUCUAAGGAGCAGACUGCGGGUUCGAGUCCCGUAGGGAACG [C31G C33U A42C C66G] | ≤ 0.5 |
| GUUCCGUUGGCGUAUUGGUAGCGCGUCUCCGUCCUAAGGAGAAGACUGAGGGUUCGAGUCCCGUACGGAACG [A15U A21G C31G C49A] | ≤ 0.5 |
| GUUCCGUUAGCUUUAUGGUAACGCGUGUCCCUCCUAAGAAGAAGACUGCGGGUUCGAGUCCCGUACAGAACG [G9A G12U A14U C27G G39A G67A] | ≤ 0.5 |
